Values after ≈ are worked out from the molar mass of the structure shown.
Columns and labels:
Type in all cases: functional
Escherichia coli = assay: Antibacterial activity was determined against Escherichia coli NIHJ JC-2 (Gram-negative)
Outline: (§1)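 2-fold agar dilution on Müller-Hinton agar. Overnight broth cultures were diluted to about 10^6 CFU/mL, and 10^4 CFU/spot was applied to plates with graded drug concentrations. Plates were incubated 18 h at 37 °C.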

[1] = tested on: Staphylococcus epidermidis; assay: Antibacterial activity was determined against Staphylococcus epidermidis ATCC 12228 (Gram-positive); outline: as §1
Staphylococcus aureus [2] = assay: Antibacterial activity was determined against Methicillin-resistant Staphylococcus aureus (MRSA) 5038 (Gram-positive)
Enterococcus faecalis [3] = assay: Antibacterial activity was determined against Enterococcus faecalis ATCC 21212 (Gram-positive); outline: as §1
Serratia marcescens = assay: Antibacterial activity was determined against Serratia marcescens ATCC 12648 (Gram-negative); outline: as §1
Pseudomonas aeruginosa = assay: Antibacterial activity was determined against Pseudomonas aeruginosa ATCC 10145 (Gram-negative); outline: as §1
Klebsiella pneumoniae = assay: Antibacterial activity was determined against Klebsiella pneumoniae NCTC 9632 (Gram-negative); outline: as §1
Staphylococcus aureus [4] = assay: Antibacterial activity was determined against Staphylococcus aureus FDA 209P (Gram-positive); outline: as §1
Mus musculus [5] = assay: Antibacterial activity was determined against Streptococcus pneumoniae C 0096 at a challenge dose of 1.60*10e2 (cells/mouse) administered subcutaneously; conditions: sc
Outline: (§2)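 Cultures were grown overnight at 37 °C in tryptic soy broth (S. aureus, MRSA, E. faecalis) or Müller-Hinton broth (E. coli, S. pneumoniae). Graded doses were given subcutaneously 1 h post-infection. ED50 was calculated by probit from day-7 survival, with 95% confidence limits.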

Streptococcus pneumoniae = assay: In vitro antibacterial activity against clinical isolates Ampicillin-insensitive Streptococcus pneumoniae was determined; outline: as §1
Staphylococcus aureus [6] = assay: […] was determined against MRSA 5120
Mus musculus [7] = assay: Antibacterial activity was determined against MRSA 5120 at a challenge dose of 7.6*10e7 (cells/mouse) administered subcutaneously; conditions: sc; outline: as §2
Mus musculus [8] = assay: Antibacterial activity was determined against Staphylococcus aureus Smith at a challenge dose of 1.32*10e7 (cells/mouse) administered subcutaneously; conditions: sc; outline: as §2
Staphylococcus aureus [9] = assay: In vitro antibacterial activity against clinical isolates methicillin-resistant Staphylococcus aureus was determined
Outline: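 2-fold agar dilution on Müller-Hinton agar. Overnight broth cultures were diluted to about 10^6 CFU/mL, and 10^4 CFU/spot was applied to plates with graded drug concentrations.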

Enterococcus faecalis [10] = assay: In vitro antibacterial activity against clinical isolates Enterococcus faecalis was determined; outline: as §1
Mus musculus [11] = assay: Antibacterial activity was determined against Escherichia coli 29 at a challenge dose of 1.35*10e6 (cells/mouse) administered subcutaneously; conditions: sc; outline: as §2
Mus musculus [12] = assay: Antibacterial activity was determined against Enterococcus faecalis C 0063 at a challenge dose of 7.00*10e7 (cells/mouse) administered subcutaneously; conditions: sc; outline: as §2
Mus musculus [13] = assay: Antibacterial activity was determined against MRSA 5129 at a challenge dose of 1.38*10e8 (cells/mouse) administered subcutaneously; conditions: sc
Outline: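 Male ICR mice (~20 g, 10 per dose group) were challenged intraperitoneally with 0.5 mL of about 10-100 times the LD50. Inoculum was an overnight 37 °C tryptic soy broth culture suspended in fresh broth with 5% gastric mucin. Various subcutaneous doses were given 1 h post-infection. Survivors were counted on day 7, and ED50 with 95% confidence limits was derived by probit.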

Mus musculus [14] = assay: Antibacterial activity was determined against MRSA 5038 at a challenge dose of 1.00*10e7 (cells/mouse) administered subcutaneously; conditions: sc; outline: as §2
Staphylococcus aureus [15] = assay: […] was determined against MRSA 5129

Row | SMILES | MIC (Escherichia coli) | MIC [1] | MIC (Staphylococcus aureus [2]) | MIC (Enterococcus faecalis [3]) | MIC (Serratia marcescens) | MIC (Pseudomonas aeruginosa) | MIC (Klebsiella pneumoniae) | MIC (Staphylococcus aureus [4]) | ED50 (Mus musculus [5]) | MIC50 (Streptococcus pneumoniae) | MIC80 (Streptococcus pneumoniae) | MIC90 (Streptococcus pneumoniae) | MIC (Staphylococcus aureus [6]) | ED50 (Mus musculus [7]) | MIC50 (Staphylococcus aureus [9]) | MIC80 (Staphylococcus aureus [9]) | MIC90 (Staphylococcus aureus [9]) | also measured
1 | NC(=O)C[n+]1ccc(SCC2=C(C(=O)O)N3C(=O)[C@@H](NC(=O)/C(=N\OC4CCCC4)c4csc(N)n4)[C@H]3CO2)cc1.O=S(=O)([O-])O | 0.2 µg/mL | 0.05 µg/mL | 6.25 µg/mL | 1.56 µg/mL | 1.56 µg/mL | 3.13 µg/mL | 0.2 µg/mL | 0.1 µg/mL |  |  |  |  |  |  |  |  |  | 
2 | CN(C)C(=O)C[n+]1ccc(SCC2=C(C(=O)O)N3C(=O)[C@@H](NC(=O)/C(=N\OC4CCCC4)c4csc(N)n4)[C@H]3CO2)cc1.O=S(=O)([O-])O | 0.78 µg/mL | 0.39 µg/mL | 12.5 µg/mL | 1.56 µg/mL | 1.56 µg/mL | 12.5 µg/mL | 0.78 µg/mL | 0.2 µg/mL |  |  |  |  |  |  |  |  |  | 
3 | C=CC[n+]1ccc(SCC2=C(C(=O)O)N3C(=O)[C@@H](NC(=O)/C(=N\OC4CCCC4)c4csc(N)n4)[C@H]3CO2)cc1.O=S(=O)([O-])O | 0.39 µg/mL | 0.05 µg/mL | 6.25 µg/mL | 0.78 µg/mL | 1.56 µg/mL | 6.25 µg/mL | 0.39 µg/mL | 0.1 µg/mL |  |  |  |  |  |  |  |  |  | 
4 | Nc1nc(/C(=N/OC2CCCC2)C(=O)N[C@@H]2C(=O)N3C(C(=O)O)=C(CSc4cc[n+](CC(=O)N5CCC(O)CC5)cc4)OC[C@H]23)cs1.O=S(=O)([O-])O | 1.56 µg/mL | 0.39 µg/mL | 25 µg/mL | 3.13 µg/mL | 3.13 µg/mL | 12.5 µg/mL | 0.78 µg/mL | 0.2 µg/mL |  |  |  |  |  |  |  |  |  | 
5 | CCC(=O)C[n+]1ccc(SCC2=C(C(=O)O)N3C(=O)[C@@H](NC(=O)/C(=N\OC4CCCC4)c4csc(N)n4)[C@H]3CO2)cc1.O=S(=O)([O-])O | 0.39 µg/mL | 0.2 µg/mL | 6.25 µg/mL | 1.56 µg/mL | 1.56 µg/mL | 6.25 µg/mL | 0.39 µg/mL | 0.2 µg/mL | 0.56 mg/kg | 0.025 µg/mL | 0.05 µg/mL | 0.05 µg/mL | 6.25 µg/mL | 1 mg/kg | 6.25 µg/mL | 6.25 µg/mL | 6.25 µg/mL | ED50 (Mus musculus [8]): 0.22 mg/kg; MIC50 (Enterococcus faecalis [10]): 3.13 µg/mL; MIC80 (Enterococcus faecalis [10]): 3.13 µg/mL; MIC90 (Enterococcus faecalis [10]): 6.25 µg/mL; ED50 (Mus musculus [11]): 0.15 mg/kg; ED50 (Mus musculus [12]): 5.23 mg/kg
6 | CC(C)(C)NC(=O)C[n+]1ccc(SCC2=C(C(=O)O)N3C(=O)[C@@H](NC(=O)/C(=N\OC4CCCC4)c4csc(N)n4)[C@H]3CO2)cc1.O=S(=O)([O-])O | 1.56 µg/mL | 0.39 µg/mL | 12.5 µg/mL | 1.56 µg/mL | 3.13 µg/mL | 25 µg/mL | 1.56 µg/mL | 0.2 µg/mL |  |  |  |  |  |  |  |  |  | 
7 | CC1(C)S[C@@H]2[C@H](NC(=O)[C@H](N)c3ccccc3)C(=O)N2[C@H]1C(=O)O [AMPICILLIN] |  |  |  |  |  |  |  |  | 8.23 mg/kg | 3.13 µg/mL (≈ 8.96 µM) | 3.13 µg/mL (≈ 8.96 µM) | 3.13 µg/mL (≈ 8.96 µM) |  |  |  |  |  | 
8 | CO[C@@]1(NC(=O)CSC(F)F)C(=O)N2C(C(=O)O)=C(CSc3nnnn3CCO)CO[C@@H]21 [FLOMOXEF] | 0.1 µg/mL (≈ 0.201 µM) | 0.39 µg/mL (≈ 0.786 µM) | 50 µg/mL (≈ 101 µM) | 100 µg/mL (≈ 201 µM) | 0.78 µg/mL (≈ 1.57 µM) | > 100 µg/mL | 0.1 µg/mL (≈ 0.201 µM) | 0.39 µg/mL (≈ 0.786 µM) | 18.6 mg/kg | 3.13 µg/mL (≈ 6.3 µM) | 6.25 µg/mL (≈ 12.6 µM) | 6.25 µg/mL (≈ 12.6 µM) | 25 µg/mL (≈ 50.4 µM) | 8.52 mg/kg | 25 µg/mL (≈ 50.4 µM) | 100 µg/mL (≈ 201 µM) | 100 µg/mL (≈ 201 µM) | MIC50 (Enterococcus faecalis [10]): > 100 µg/mL; MIC80 (Enterococcus faecalis [10]): > 100 µg/mL; MIC90 (Enterococcus faecalis [10]): > 100 µg/mL; ED50 (Mus musculus [11]): 0.43 mg/kg; ED50 (Mus musculus [12]): > 200 mg/kg
9 | CN[C@H](CC(C)C)C(=O)N[C@H]1C(=O)N[C@@H](CC(N)=O)C(=O)N[C@H]2C(=O)N[C@H]3C(=O)N[C@H](C(=O)N[C@H](C(=O)O)c4cc(O)cc(O)c4-c4cc3ccc4O)[C@H](O)c3ccc(c(Cl)c3)Oc3cc2cc(c3O[C@@H]2O[C@H](CO)[C@@H](O)[C@H](O)[C@H]2O[C@H]2C[C@](C)(N)[C@H](O)[C@H](C)O2)Oc2ccc(cc2Cl)[C@H]1O [VANCOMYCIN] | > 100 µg/mL | 3.13 µg/mL (≈ 2.16 µM) | 0.78 µg/mL (≈ 0.538 µM) | 0.78 µg/mL (≈ 0.538 µM) | > 100 µg/mL | > 100 µg/mL | > 100 µg/mL | 0.78 µg/mL (≈ 0.538 µM) |  |  |  |  | 0.78 µg/mL (≈ 0.538 µM) | 11.5 mg/kg | 1.56 µg/mL (≈ 1.08 µM) | 1.56 µg/mL (≈ 1.08 µM) | 1.56 µg/mL (≈ 1.08 µM) | ED50 (Mus musculus [13]): 18.7 mg/kg; ED50 (Mus musculus [14]): 2.7 mg/kg; MIC (Staphylococcus aureus [15]): 0.78 µg/mL (≈ 0.538 µM); ED50 (Mus musculus [8]): 3.74 mg/kg
